Experiments:
Assay type in all cases: functional, organism-based
[1] = test system: Human immunodeficiency virus 1; assay: Potency evaluated against wild type HIV-1 strain IIIB
How it was run: (§1)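 Test compound dilutions in microtiter wells; HIV added at 200-250 CCID50/well and MT4 cells at 3 × 10^4 cells/well (final). Incubated 5 days at 37 °C, 5% CO2. Cytopathic effect of replicating virus read by MTT tetrazolium colorimetry. EC50 is the dose achieving 50% infection.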

[2] = test system: Human immunodeficiency virus 1; assay: Potency evaluated against NNRTI-Resistant HIV-1 strain Val106Ala; how it was run: as §1
[3] = test system: Human immunodeficiency virus 1; assay: Potency evaluated against NNRTI-Resistant HIV-1 strain Lys103Asn; how it was run: as §1
[4] = test system: Human immunodeficiency virus 1; assay: Potency evaluated against NNRTI-Resistant HIV-1 strain Tyr181Cys; how it was run: as §1
[5] = test system: Human immunodeficiency virus 1; assay: Potency evaluated against NNRTI-Resistant HIV-1 strain Tyr188Leu; how it was run: as §1
[6] = test system: Human immunodeficiency virus 1; assay: Potency evaluated against NNRTI-Resistant HIV-1 strain Leu100Ile; how it was run: as §1
[7] = test system: Human immunodeficiency virus 1; assay: Potency evaluated against NNRTI-Resistant HIV-1 strain Gly190Ala; how it was run: as §1

Row | SMILES | EC50 [1] [nM] | EC50 [2] [nM] | EC50 [3] [nM] | EC50 [4] [nM] | EC50 [5] [nM] | EC50 [6] [nM] | EC50 [7] [nM]
1 | CC(C)Nc1cccnc1N1CCN(C(=O)c2cc3cc(NS(C)(=O)=O)ccc3[nH]2)CC1 [DELAVIRDINE] | 16 | 2240 | 1700 | 1340 | 178 | 3470 | 38
2 | N#Cc1ccc(Nc2nc(N)nc(Cc3c(Cl)cccc3Cl)n2)cc1 | 2 | 26 | 41 | 277 | 431 | 293 | 1
3 | N#Cc1ccc(Nc2nc(N)nc(Cc3c(Cl)ccc4[nH]ccc34)n2)cc1 | 3 | 63 | 63 | 250 | 1000 | 1000 | 3
4 | Cc1cc(C#N)cc(C)c1Oc1nc(Nc2ccc(C#N)cc2)nc(N)c1Br [ETRAVIRINE] | 20 | 2 | […] | 6 | 3 | 3 | […]
5 | Cc1cc(C#N)cc(C)c1Oc1nc(Nc2ccc(C#N)cc2)nc(CO)c1Br | 4 | 2 | 4 | 6 | 6 | 2 | 1
6 | Cc1ccnc2c1NC(=O)c1cccnc1N2C1CC1 [NEVIRAPINE] | 85 | 2410 | 2470 | 5350 | > 100000 | 638 | 3460
7 | Cc1cc(C)c(Nc2ccnc(Nc3ccc(C#N)cc3)n2)c(C)c1 [DAPIVIRINE] | 1 | 3 | 4 | 8 | 40 | 16 | 1
8 | CC(=O)c1ccc(C)cc1N[C@@H](C(N)=O)c1c(Br)cccc1Br [(R)-LOVIRIDE] | 5 | 1000 | 1260 | 15800 | 50100 | 50 | 2510
9 | N#Cc1ccc(NC(=S)NC(=N)Cc2c(Cl)cccc2Cl)cc1 | 3 | 382 | 589 | 511 | 318 | 513 | 2
10 | N#Cc1ccc(Nc2nc(N)nc(Oc3c(Cl)cccc3Cl)n2)cc1 | 3 | 100 | 79 | 250 | 320 | 320 | 

Source: ChEMBL document CHEMBL1148309, “Roles of conformational and positional adaptability in structure-based design of TMC125-R165335 (etravirine) and related non-nucleoside reverse transcriptase inhibitors that are highly potent and effective against wild-type and drug-resistant HIV-1 variants” (J Med Chem, 2004)
